From PubChem
Only some compounds are listed: those with a hit (about 1.5% of all), similar ones and a draw of the others.
RanGTP-Impb inh: inhibitors of RanGTP-importin-beta interaction, primary screen, biochemical, FRET, CFP-Ran, YFP-importin-beta, homogeneous. 1.1% of 300,000 active. inhibition, % (no concentration beside the values). cell-free CFP-Ran/YFP-importin-beta FRET ratio. AID 2216;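 active = more than half of the replicate wells show a fall in the fluorescence ratio signal beyond about 16%, limit read from the data, passing the limit was not always enough; inconclusive = exactly half of the replicate wells pass the set limit; inactive = fewer than half of replicates pass the limit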;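 note: 0% = DMSO wells and 100% = Ran loaded with GDP instead of GTP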
Hck-Nef inh: blocks Nef-activated human Hck kinase; inhibition, % at 20 µM; Recombinant Hck-YEEI plus Nef, Z-Lyte FRET kinase assay; 0.68% of 220,000 active; P08631; AID 463187;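 active = Hck-Nef kinase inhibition above about 50%, limit read from the data; inactive = inhibition below that limit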;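 note: 0% = DMSO with Hck plus Nef and 100% = Hck alone without Nef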
Runt-SMMHC FRET: inhibitors of human RUNX1 Runt domain binding to CBFb-SMMHC. Q01196+Q13951. Cerulean-Runt/Venus-CBFb-SMMHC FRET ratio 530/480, 1 h. 0.74% of 220,000 active. AID 1434. inhibition, % at 20 µM;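 active = mean inhibition across duplicate retests at 20 µM reaching about 50%, limit read from the data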;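 note: 0% = DMSO wells and 100% = wells with excess untagged CBFb-SMMHC; inhibitors lower the FRET ratio by blocking Runt binding to CBFb-SMMHC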
Target sequence (Q01196 whole entry, looked up, the tested form may be a part): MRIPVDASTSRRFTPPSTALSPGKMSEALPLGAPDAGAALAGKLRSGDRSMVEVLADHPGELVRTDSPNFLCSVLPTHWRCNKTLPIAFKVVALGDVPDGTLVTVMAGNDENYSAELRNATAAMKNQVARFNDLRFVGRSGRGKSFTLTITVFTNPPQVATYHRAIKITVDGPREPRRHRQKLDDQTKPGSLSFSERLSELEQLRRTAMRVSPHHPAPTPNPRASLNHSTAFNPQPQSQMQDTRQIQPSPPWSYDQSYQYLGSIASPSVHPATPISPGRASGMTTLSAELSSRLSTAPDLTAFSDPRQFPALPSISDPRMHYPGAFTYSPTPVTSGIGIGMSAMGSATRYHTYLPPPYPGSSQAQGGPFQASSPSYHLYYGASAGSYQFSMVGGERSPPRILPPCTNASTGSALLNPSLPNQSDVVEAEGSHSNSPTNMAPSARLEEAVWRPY
Target sequence (Q13951 whole entry, looked up, the tested form may be a part): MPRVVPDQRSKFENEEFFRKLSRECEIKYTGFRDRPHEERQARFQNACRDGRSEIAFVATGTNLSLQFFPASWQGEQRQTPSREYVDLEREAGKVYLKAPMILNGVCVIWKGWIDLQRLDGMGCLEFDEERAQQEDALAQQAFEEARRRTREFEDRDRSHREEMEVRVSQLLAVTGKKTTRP
Runt-CBFb FRET: Runt domain-CBFb interaction inhibition | inhibition, % at 20 µM | Q01196+Q13951 | 0.46% of 220,000 active | Cerulean-Runt/Venus-CBFb FRET ratio 530/480, 1 h | AID 1496;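 active = inhibition over about 50% at 20 µM in the single-dose screen, limit read from the data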;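 note: 0% = DMSO wells and 100% = excess unlabeled CBFb competitor control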
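Schedule: protein complex preformed 1 h, compound exposure 1 h, room temperature, dark; test system: Cerulean-labeled Runt domain protein; amount: 100 nM per protein; buffer or medium: Tris 50 mM pH 7.5, KCl, K2SO4, 0.01% BSA; read-out: loss of energy transfer signal; detection: FRET fluorescence; controls: 5 µM unlabeled CBFb as full-inhibition high control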
CaV13 FRET inh: Primary screen for inhibitors of IQ motif and Ca2+-dependent inactivation inhibitor domain binding in CACNA1D, Förster resonance energy transfer in living cells, …; inhibition, % at 12.3 µM; AID 743397; HEK cells, CFP/YFP FRET ICDI-IQ, plate reader, 10 min; percent FRET-ratio fall versus neutral wells; 0.098% of 340,000 active;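 active = mean replicate inhibition of at least 30% and at least 1% of replicates passing that level; inconclusive = only one of the two criteria is met; inactive = neither criterion is met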;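 note: 0% = median of the neutral control wells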
Numbers without * were called inactive; ? = inconclusive; . = no result shown.

SMILES	RanGTP-Impb inh	Hck-Nef inh	Runt-SMMHC FRET	Runt-CBFb FRET	CaV13 FRET inh
O=C(NCCCn1ccnc1)c1ccc2c(c1)OCCO2	5	1	1	-1	-4
O=C1C2CC=CCC2C(=O)N1c1ncn[nH]1 (stereo unspecified)	39*	9	-8	0	-8
O=C(NN1C(=O)/C(=C/c2cc([N+](=O)[O-])ccc2O)SC1=S)c1ccccc1O	-1	.	.	.	.
CC1(C)CC(=O)C2=C(C1)N(c1ccccc1)C(=O)C(C(=O)OCc1ccccc1)C2 (stereo unspecified)	.	.	.	.	-3
O=[N+]([O-])c1cc(C(F)(F)F)ccc1NCC1CCCO1 (stereo unspecified)	-6	.	.	.	4
CSCC(=O)N1CCCC(CO)(Cc2ccccc2C)C1 (stereo unspecified)	1	19	4	0	-6
OCCNc1nc(Nc2ccccc2)nc(Nc2ccccc2)n1	0	0	-1	1	-5
CC(=O)c1cccc(-c2ccnc3c2CC(C(=O)NCc2ccccc2)O3)c1 (stereo unspecified)	.	.	.	.	-8
Nc1cccc2c1C(=O)N(C(=O)c1ccc(S(=O)(=O)N3CCCCCC3)cc1)C2=O	11	1	58*	12	-12
CCOC(=O)C1=CN(CC2CCCO2)C=C(C(=O)OCC)C1c1ccccc1C(F)(F)F (stereo unspecified)	5	12	91*	109*	76*
COCCn1nnnc1C(c1ccccc1OC)N1CCc2ccccc2C1 (stereo unspecified)	4	1	.	.	-6
N#CC(C#N)=C1C=CC=CN1/C(=C\c1ccccc1)C(=O)c1cccs1	28*	1	40	24	63*
CC(=O)c1ccc2noc(-c3ccccc3)c2c1	2	22	.	.	-4
O=c1[nH]c2c(=O)[nH]cnc2nc1-c1ccccc1	47*	.	.	.	?
N=c1c(C(=O)NCc2ccco2)cc2c(=O)n3ccccc3nc2n1Cc1ccc(Cl)cc1	126*	2	-16	66*	5
Cc1ccc(C)n1-c1cc([N+](=O)[O-])ccc1-n1ccnc1	1	-8	-4	-2	-5
CC1OC23CCCCC2C(C#N)(C(=N)O3)C1(C#N)C#N (stereo unspecified)	8	4	38	27	-6
CCOC(=O)c1c(NC(=S)Nc2ccc(F)cc2)sc2c1CCC2	5	17	2	7	-4
O=C(Cc1nc2ccccc2s1)c1ccc(O)cc1O	0	2	114*	36	.
Oc1c(CN2CCc3ccccc3C2)cc(Cl)c2cccnc12	23*	2	-15	3	.
CCN(c1ccccc1)S(=O)(=O)c1ccc(Cl)c(NC(=O)COC(=O)c2cc(O)c3ccccc3c2O)c1	1	80*	-34	10	.
COC(=O)C1=CN(C2CC2)C=C(C(=O)OC)C1c1ccccc1OC	32*	49	38	105*	-1
Cc1nc2ccc(OC(=O)c3ccccc3)cc2s1	0	.	.	.	-5
O=C(CN1CCN(Cc2ccccc2)CC1)NC(=O)NC1CCCCC1	-4	0	-3	0	.
CCCCC1OC2(C)OC(=N)C1(C#N)C(C#N)(C#N)C2c1ccccc1 (stereo unspecified)	.	23	53	21	-5
SMILES	RanGTP-Impb inh	Hck-Nef inh	Runt-SMMHC FRET	Runt-CBFb FRET	CaV13 FRET inh
O=C(CCc1ccc(S(=O)(=O)N2CCOCC2)cc1)Nc1nccs1	1	-2	147	104*	.
Cc1ccc(S(=O)(=O)c2cc3c(=O)n4ccccc4nc3n(Cc3ccco3)c2=N)cc1	104*	27	.	19	-6
COC(=O)c1ccc2[nH]c(C)c(CN3CCCC3)c(=O)c2c1	-3	-1	64*	16	.
CC1(C)Cc2c(c(N3CCOCC3)nc3snc(NC(=O)c4ccccc4)c23)CO1	3	3	0	0	.
CCOc1ccc2nc3cc(NCc4ccc(OC)cc4)ccc3c(N)c2c1	27*	.	.	.	.
CCCCCCCCCCCCCCCC[n+]1cccc2ccccc21	.	107*	-17	-17	.
CCOC(=O)C1CCN(C(=O)c2ccc(Br)o2)CC1	-3	1	-1	1	-2
COCCNC(=O)/C(C#N)=C/c1c(N2CC(C)OC(C)C2)nc2ccccn2c1=O (stereo unspecified)	4	6	82*	48	-1
CCN(CC)c1ccc(/C=C(/C#N)C(=O)NCc2ccccc2)o1	55*	3	-19	-26	?
Cc1ccc(C(=O)O)cc1-n1c(C)cc(C=O)c1C	2	25	90*	23	-3
